Measured values reported in ChEMBL document CHEMBL1140904, “Synthesis and analysis of novel glycerolipids for the treatment of metabolic syndrome” (J Med Chem, 2009).

Tests used:
Rattus norvegicus [1] = experiment: Increase in [1-14C]palmitoyl-CoA oxidation in po dosed Wistar rat liver homogenate after 6 days; format: functional, organism-based
Procedure, shortened: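 Rats were dosed by gastric intubation for 6 days with 85 or 250 µmol TTA-equivalent in 0.5% CMC, with palmitic acid controls. Liver was homogenized in 0.25 M sucrose, 10 mM HEPES pH 7.4, 1 mM EDTA at 0-4 °C. Palmitoyl-CoA oxidation was read as acid-soluble products from [1-14C]-palmitoyl-CoA in the postnuclear fraction. Mean ± SD, n=5.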

Rattus norvegicus [2] = experiment: Effect on fatty acid composition in Wistar rat assessed as change in liver MUFA level at dose equivalent to 250 umol of tetradecylthioacetic acid, po after 6 days; format: functional
Procedure, shortened: (§1)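 Male Wistar rats were gavaged once daily for 6 days with compound in 0.5% CMC at 85 or 250 µmol TTA-equivalent per animal. Controls received palmitic acid. Liver was homogenized in 0.25 M sucrose/10 mM HEPES pH 7.4/1 mM EDTA at 0-4 °C. Lipids were extracted with chloroform:methanol 2:1 and spiked with 21:0 internal standard. Fatty acids were BF3-methanol transesterified and quantified as wt%. Values are mean ± SD, n=5.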

Rattus norvegicus [3] = experiment: Decrease in plasma cholesterol level in Wistar rat at dose equivalent to 250 umol of tetradecylthioacetic acid, po after 6 days relative to control; format: functional; design: scale not given: the % may be the effect or the level left
Procedure, shortened: (§2)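 Male Wistar rats (170-210 g), housed in pairs with chow and water, were gavaged once daily for 6 days with test lipid in 0.5% (w/v) carboxymethylcellulose at 85 or 250 µmol TTA-equivalent per animal. Controls received palmitic acid in CMC. Plasma triacylglycerol and cholesterol were measured with an enzymatic kit, and liver levels were also determined. Values are mean ± SD, n=5 rats.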

Rattus norvegicus [4] = experiment: Effect on fatty acid composition in Wistar rat assessed as change in liver PUFA level at dose equivalent to 250 umol of tetradecylthioacetic acid, po after 6 days; format: functional; procedure, shortened: as §1
Rattus norvegicus [5] = experiment: Effect on fatty acid composition in Wistar rat assessed as change in plasma PUFA level at dose equivalent to 250 umol of tetradecylthioacetic acid, po after 6 days; format: functional
Rattus norvegicus [6] = experiment: Induction of PPAR-alpha-regulated mitochondrial fatty acyl-CoA oxidase activity in Wistar rat at dose equivalent to 250 umol of tetradecylthioacetic acid, po after 6 days relative to control; format: functional; conditions: in the assay text read “peroxisomal fatty acyl-CoA oxidase” for “mitochondrial fatty acyl-CoA oxidase”
Procedure, shortened: (§3)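 Rats were dosed by gastric intubation for 6 days at 85 or 250 µmol TTA-equivalent in 0.5% CMC, with palmitic acid controls. Fatty acyl-CoA oxidase was measured in the liver postnuclear fraction by a coupled assay, following H2O2 production as the rise in dichlorofluorescein absorbance with palmitoyl-CoA. Mean ± SD, n=5.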

Rattus norvegicus [7] = experiment: Effect on fatty acid composition in Wistar rat assessed as change in liver 18;2, n-6 level at dose equivalent to 250 umol of tetradecylthioacetic acid, po after 6 days; format: functional; procedure, shortened: as §1
Rattus norvegicus [8] = experiment: Induction of PPAR-alpha-regulated HMG-CoA synthase activity in po dosed Wistar rat after 6 days; format: functional, organism-based
Procedure, shortened: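 Wistar rats were gavaged daily for 6 days at 85 or 250 µmol TTA-equivalent in 0.5% CMC, with palmitic acid controls. HMG-CoA synthase activity was assayed in the liver postnuclear fraction by the Clinkenbeard method. Mean ± SD, 5 rats/group.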

Rattus norvegicus [9] = experiment: Effect on fatty acid composition in Wistar rat assessed as change in plasma saturated fatty acid level at dose equivalent to 250 umol of tetradecylthioacetic acid, po after 6 days; format: functional
Rattus norvegicus [10] = experiment: Plasma concentration in Wistar rat assessed as tetradecylthioacetic acid at dose equivalent to 250 umol of tetradecylthioacetic acid, po after 6 days; format: ADME, organism-based; conditions: in vivo, 144 h
Rattus norvegicus [11] = experiment: Effect on fatty acid composition in Wistar rat assessed as change in liver saturated fatty acid level at dose equivalent to 85 umol of tetradecylthioacetic acid, po after 6 days; format: functional; procedure, shortened: as §1
Rattus norvegicus [12] = experiment: Effect on fatty acid composition in Wistar rat assessed as change in liver 18;2, n-6 level at dose equivalent to 85 umol of tetradecylthioacetic acid, po after 6 days; format: functional; procedure, shortened: as §1
Rattus norvegicus [13] = experiment: Effect on fatty acid composition in Wistar rat assessed as change in plasma LCPUFA, n-6 level at dose equivalent to 85 umol of tetradecylthioacetic acid, po after 6 days; format: functional
Rattus norvegicus [14] = experiment: Effect on fatty acid composition in Wistar rat assessed as change in plasma LCn-6/18:2 level at dose equivalent to 85 umol of tetradecylthioacetic acid, po after 6 days; format: functional
Rattus norvegicus [15] = experiment: Effect on fatty acid composition in Wistar rat assessed as change in liver PUFA level at dose equivalent to 85 umol of tetradecylthioacetic acid, po after 6 days; format: functional; procedure, shortened: as §1
Rattus norvegicus [16] = experiment: Induction of PPAR-alpha-regulated CPT2 activity in po dosed Wistar rat after 6 days; format: functional, organism-based
Procedure, shortened: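 Wistar rats were dosed orally for 6 days (85 or 250 µmol TTA-equivalent in 0.5% CMC; palmitic acid controls). CPT-II activity was measured in the liver mitochondrial fraction, prepared from sucrose/HEPES pH 7.4/EDTA homogenate at 0-4 °C. Means ± SD from 5 rats per group.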

Rattus norvegicus [17] = experiment: Effect on fatty acid composition in Wistar rat assessed as change in plasma 18;2, n-6 level at dose equivalent to 85 umol of tetradecylthioacetic acid, po after 6 days; format: functional
Rattus norvegicus [18] = experiment: Decrease in plasma triacylglycerol level in Wistar rat at dose equivalent to 250 umol of tetradecylthioacetic acid, po after 6 days relative to control; format: functional; design: scale not given: the % may be the effect or the level left; procedure, shortened: as §2
Rattus norvegicus [19] = experiment: Effect on fatty acid composition in Wistar rat assessed as change in plasma MUFA level at dose equivalent to 250 umol of tetradecylthioacetic acid, po after 6 days; format: functional
Rattus norvegicus [20] = experiment: Decrease in liver triacylglycerol level in Wistar rat at dose equivalent to 250 umol of tetradecylthioacetic acid, po after 6 days relative to control; format: functional; design: scale not given: the % may be the effect or the level left; procedure, shortened: as §2
Rattus norvegicus [21] = experiment: Effect on fatty acid composition in Wistar rat assessed as change in liver MUFA level at dose equivalent to 85 umol of tetradecylthioacetic acid, po after 6 days; format: functional; procedure, shortened: as §1
Rattus norvegicus [22] = experiment: Decrease in plasma cholesterol level in po dosed Wistar rat after 6 days; format: functional, organism-based; procedure, shortened: as §2
Rattus norvegicus [23] = experiment: Effect on fatty acid composition in Wistar rat assessed as change in plasma 18;2, n-6 level at dose equivalent to 250 umol of tetradecylthioacetic acid, po after 6 days; format: functional
Rattus norvegicus [24] = experiment: Effect on fatty acid composition in Wistar rat assessed as change in plasma MUFA level at dose equivalent to 85 umol of tetradecylthioacetic acid, po after 6 days; format: functional
Rattus norvegicus [25] = experiment: Effect on fatty acid composition in Wistar rat assessed as change in liver saturated fatty acid level at dose equivalent to 250 umol of tetradecylthioacetic acid, po after 6 days; format: functional; procedure, shortened: as §1
Rattus norvegicus [26] = experiment: Effect on fatty acid composition in Wistar rat assessed as change in plasma LCn-6/18:2 level at dose equivalent to 250 umol of tetradecylthioacetic acid, po after 6 days; format: functional
Rattus norvegicus [27] = experiment: Effect on fatty acid composition in Wistar rat assessed as change in plasma LCPUFA, n-6 level at dose equivalent to 250 umol of tetradecylthioacetic acid, po after 6 days; format: functional
Rattus norvegicus [28] = experiment: Induction of PPAR-alpha-regulated fatty acyl-CoA oxidase activity in po dosed Wistar rat after 6 days; format: functional, organism-based; procedure, shortened: as §3
Rattus norvegicus [29] = experiment: Decrease in liver cholesterol level in Wistar rat at dose equivalent to 250 umol of tetradecylthioacetic acid, po after 6 days relative to control; format: functional; design: scale not given: the % may be the effect or the level left; procedure, shortened: as §2

Drug uptake (Rattus norvegicus [10]): 1.95%
Activity (Rattus norvegicus [28]): Dose-dependent effect
Compound: CCCCCCCCCCCCCCSCC(=O)OC[C@H](COP(=O)([O-])OCC[N+](C)(C)C)OC(=O)CSCCCCCCCCCCCCCC [PHOSPHATIDYLCHOLINE]
Activity (Rattus norvegicus [1]): Dose-dependent effect
Activity (Rattus norvegicus [2]): 16.33%
Activity (Rattus norvegicus [3]): 60%
Activity (Rattus norvegicus [4]): 4.05%
Activity (Rattus norvegicus [5]): 1.86%
fold change (FC) (Rattus norvegicus [6]): 5
Activity (Rattus norvegicus [7]): 8.79%
Activity (Rattus norvegicus [8]): Dose-dependent effect
Activity (Rattus norvegicus [9]): 35.25%
Activity (Rattus norvegicus [11]): 39.67%
Activity (Rattus norvegicus [12]): 11.99%
Activity (Rattus norvegicus [13]): 19.06%
Activity (Rattus norvegicus [14]): 0.97%
Activity (Rattus norvegicus [15]): 4.91%
Activity (Rattus norvegicus [16]): Dose-dependent effect
Activity (Rattus norvegicus [17]): 19.52%
Activity (Rattus norvegicus [18]): 60%
Activity (Rattus norvegicus [19]): 21.62%
Activity (Rattus norvegicus [20]): 25%
Activity (Rattus norvegicus [21]): 16.66%
Activity (Rattus norvegicus [22]): Dose-dependent effect
Activity (Rattus norvegicus [23]): 17.97%
Activity (Rattus norvegicus [24]): 22.53%
Activity (Rattus norvegicus [25]): 39.22%
Activity (Rattus norvegicus [26]): 1.25%
Activity (Rattus norvegicus [27]): 22.07%
Activity (Rattus norvegicus [29]): 20%
